In ChEMBL document CHEMBL1148581, “Antimalarial and antiplasmodial activities of norneolignans. Syntheses and SAR” (J Med Chem, 2006):
Converted amounts (≈) assume the structure as drawn. The source made the active and inactive calls. The rule behind the calls is not given here.

species: Oryctolagus cuniculus; experiment: Inhibitory activity against SERCA in rabbit muscle at 3.5 ug/mL; type: tissue-based; details: Muscle tissue

Question: Which inhibition does the source give for `C=CC(/C=C/c1ccc(Cl)cc1Cl)c1ccc(OC)cc1OC` (configuration not stated) here?
Answer: inactive

Question: For `C=CCOc1ccc(CCC(CCCC)c2ccc(OC)cc2OC)cc1` (configuration not stated), which inhibition is on record?
Answer: inactive

system: Mus musculus; experiment: Antimalarial activity in NMRI mice (Mus musculus) infected with Plasmodium berghei K173 at 100 mg/kg; type: functional; details: not given
Outline: (§1)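 Mice inoculated day 0 with 1×10⁶ P. berghei K173-infected red cells in 0.2 mL 0.9% saline; five mice per group. At day 4 (parasitemia 2-9%), ip dosing in 0.9% saline with 10% Tween 80, pH 4.5, on days 4 and 5; control group untreated or vehicle-injected. Day-5 tail-vein blood smear, Giemsa-stained, infected cells counted microscopically; % inhibition versus control.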

Question: `C=CCOc1ccc(CCC(CCCC)c2ccc(OC)cc2OC)cc1` (configuration not stated) was tested. Which inhibition in vivo at 100 mg/kg did it give?
Answer: 59%

system: Mus musculus; experiment: Antimalarial activity in NMRI mice (Mus musculus) infected with Plasmodium berghei K173 at 50 mg/kg; type: functional; details: not given; outline: as §1

Question: With `C=CCOc1ccc(CCC(CCCC)c2ccc(OC)cc2OC)cc1` (configuration not stated) as the molecule, how does the inhibition in vivo at 50 mg/kg read?
Answer: 49%

system: Mus musculus; experiment: Antimalarial activity in NMRI mice (Mus musculus) infected with Plasmodium berghei K173 at 25 mg/kg; type: functional; details: not given; outline: as §1

Question: With `C=CC(/C=C/c1ccc(Cl)cc1Cl)c1ccc(OC)cc1OC` (configuration not stated) as the molecule, how does the inhibition in vivo at 25 mg/kg read?
Answer: 57%

Question: Which inhibition in vivo at 25 mg/kg does the source give for `C=CCOc1ccc(CCC(CCCC)c2ccc(OC)cc2OC)cc1` (configuration not stated) here?
Answer: 25%

system: Plasmodium falciparum; experiment: Antiplasmodial activity against Plasmodium falciparum 3D7; type: functional, organism-based; details: not given
Outline: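 Desjardins [³H]phenylalanine incorporation method (Ziegler modification). Parasitized erythrocytes (blood type 0, 5% hematocrit, 2-3% parasitemia) mixed with compounds in RPMI 1640/HEPES with 0.45% Albumax II, L-glutamine, hypoxanthine, gentamicin; final DMSO ≤0.5%. 24 h at 37 °C under 93% N₂/5% CO₂/2% O₂, then label added for further 24 h; filter-harvested, scintillation counted. Three experiments, each in triplicate; IC50.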

Question: How did the IC50 turn out when `C=CC(/C=C/c1ccc(OC)cc1OC)c1ccc(Cl)cc1Cl` (configuration not stated) was run?
Answer: 7 µg/mL (≈ 20 µM)

Question: Which IC50 does the source give for `CCC(/C=C/c1ccccc1F)c1cc(OC)cc(OC)c1` (configuration not stated) here?
Answer: 6 µg/mL (≈ 20 µM)

Question: `C=CC(/C=C/c1ccccc1C(F)(F)F)c1ccc(Cl)cc1Cl` (configuration not stated) was tested. Which IC50 did it give?
Answer: 8.2 µg/mL (≈ 23 µM)

Question: Which IC50 does the source give for `C=C[C@H](/C=C/c1ccc(O)cc1)c1ccc(O)cc1` here?
Answer: 14 µg/mL (≈ 55.5 µM)

Question: For `C=CC(/C=C/c1ccccc1Br)c1ccc(OC)cc1OC` (configuration not stated), which IC50 is on record?
Answer: 8.8 µg/mL (≈ 24.5 µM)

Question: Which IC50 does the source give for `CCC(/C=C/c1ccccc1CN(C)C)c1ccc(Cl)cc1Cl` (configuration not stated) here?
Answer: 4.1 µg/mL (≈ 11.8 µM)

Question: With `C=C[C@@H](/C=C/c1ccc(O)cc1)c1ccc(O)cc1` as the molecule, how does the IC50 read?
Answer: 20 µg/mL (≈ 79.3 µM)

Question: `C=CCOc1ccc(/C=C/C(C=C)c2ccc(OC)cc2OC)cc1` (configuration not stated) was tested. Which IC50 did it give?
Answer: 7 µg/mL (≈ 20.8 µM)

Question: Which IC50 does the source give for `C=CC(/C=C/c1ccc(Cl)cc1Cl)c1ccc(OC)cc1OC` (configuration not stated) here?
Answer: 1.5 µg/mL (≈ 4.29 µM)

Question: Which IC50 does the source give for `C=CCOc1ccc(CCC(C=C)c2ccc(OC)cc2OC)cc1` (configuration not stated) here?
Answer: 5.2 µg/mL (≈ 15.4 µM)

Question: Which IC50 does the source give for `CCC(/C=C/c1ccc(OC)cc1OC)c1ccc(Cl)cc1Cl` (configuration not stated) here?
Answer: 6 µg/mL (≈ 17.1 µM)

Question: How did the IC50 turn out when `CCC(/C=C/c1ccc(F)cc1)c1ccc(F)cc1` (configuration not stated) was run?
Answer: 13 µg/mL (≈ 50.3 µM)

Question: Which IC50 does the source give for `CCC(/C=C/c1ccccc1Br)c1ccc(OC)cc1OC` (configuration not stated) here?
Answer: 5.4 µg/mL (≈ 14.9 µM)

Question: Which IC50 does the source give for `C=CCOc1ccc(/C=C/C(CCCC)c2ccc(OC)cc2OC)cc1` (configuration not stated) here?
Answer: 2.7 µg/mL (≈ 7.37 µM)

Question: Which IC50 does the source give for `C=CCOc1ccc(C(O)CC(C=C)c2ccc(OC)cc2OC)cc1` (configuration not stated) here?
Answer: 16 µg/mL (≈ 45.1 µM)

Question: Which IC50 does the source give for `C=CCOc1ccc(CCC(CCCC)c2ccc(OC)cc2OC)cc1` (configuration not stated) here?
Answer: 2.2 µg/mL (≈ 5.97 µM)

Question: With `C=CC(/C=C/c1ccc(F)cc1F)c1ccc(OC)cc1OC` (configuration not stated) as the molecule, how does the IC50 read?
Answer: 7 µg/mL (≈ 22.1 µM)

Question: How did the IC50 turn out when `CCC(/C=C/c1ccc(Cl)cc1Cl)c1ccc(OC)cc1OC` (configuration not stated) was run?
Answer: 4.2 µg/mL (≈ 12 µM)

Question: How did the IC50 turn out when `C=CC(/C=C/c1ccccc1CN(C)C)c1ccc(Cl)cc1Cl` (configuration not stated) was run?
Answer: 3 µg/mL (≈ 8.66 µM)

Question: Which IC50 does the source give for `C=CC(/C=C/c1ccc(O)cc1)c1ccc(O)cc1` (racemic) here?
Answer: 13 µg/mL (≈ 51.5 µM)

Question: With `C=CC(/C=C/c1ccc(OC)c(OC)c1OC)c1cccc(F)c1` (configuration not stated) as the molecule, how does the IC50 read?
Answer: 6 µg/mL (≈ 18.3 µM)

Question: For `C=CCOc1ccc(CCC(CC)c2ccc(OC)cc2OC)cc1` (configuration not stated), which IC50 is on record?
Answer: 3 µg/mL (≈ 8.81 µM)

Question: Which IC50 does the source give for `C=CC(/C=C/c1ccc(F)cc1)c1ccc(F)cc1` (configuration not stated) here?
Answer: 10 µg/mL (≈ 39 µM)

Question: For `CCC(/C=C/c1ccc(F)cc1F)c1ccc(OC)cc1OC` (configuration not stated), which IC50 is on record?
Answer: 3.9 µg/mL (≈ 12.3 µM)

Question: `C=CC(/C=C/c1ccccc1F)c1cc(OC)cc(OC)c1` (configuration not stated) was tested. Which IC50 did it give?
Answer: 6 µg/mL (≈ 20.1 µM)

Question: With `COc1ccc(C2CC(c3ccccc3Br)OC2C)c(OC)c1` (configuration not stated) as the molecule, how does the IC50 read?
Answer: 3 µg/mL (≈ 7.95 µM)

Question: With `C=CCOc1ccc(/C=C/C(CC)c2ccc(OC)cc2OC)cc1` (configuration not stated) as the molecule, how does the IC50 read?
Answer: 4 µg/mL (≈ 11.8 µM)

Question: `CCC(/C=C/c1ccc(OC)c(OC)c1OC)c1cccc(F)c1` (configuration not stated) was tested. Which IC50 did it give?
Answer: 3.9 µg/mL (≈ 11.8 µM)

Question: `COc1ccc(C2CC(c3ccc(Cl)cc3Cl)OC2C)c(OC)c1` (configuration not stated) was tested. Which IC50 did it give?
Answer: 6.9 µg/mL (≈ 18.8 µM)

Question: With `CCC(/C=C/c1ccccc1C(F)(F)F)c1ccc(Cl)cc1Cl` (configuration not stated) as the molecule, how does the IC50 read?
Answer: 6 µg/mL (≈ 16.7 µM)

Question: For `C=CCOc1ccc(CCCc2ccc(OC)cc2OC)cc1`, which IC50 is on record?
Answer: 9.5 µg/mL (≈ 30.4 µM)
